# In ChEMBL document CHEMBL3526118, “Combination of GSH trapping and time-dependent inhibition assays as a predictive method of drugs generating highly reactive metabolites” (Drug Metab Dispos, 2011):
# Experiments:
# CYP2D6 [1] = target: T1, CYP2D6 (Homo sapiens, UniProt P10635); test: in vitro
# Liver microsome [2] = test: Covalent binding in human liver microsomes measured per mg of protein using radiolabelled compound at 10 uM after 1 hr incubation by liquid scintillation counting
# CYP2C8 [3] = target: T2, CYP2C8 (Homo sapiens, UniProt P10632); test: in vitro
# T2 sequence (P10632 whole entry): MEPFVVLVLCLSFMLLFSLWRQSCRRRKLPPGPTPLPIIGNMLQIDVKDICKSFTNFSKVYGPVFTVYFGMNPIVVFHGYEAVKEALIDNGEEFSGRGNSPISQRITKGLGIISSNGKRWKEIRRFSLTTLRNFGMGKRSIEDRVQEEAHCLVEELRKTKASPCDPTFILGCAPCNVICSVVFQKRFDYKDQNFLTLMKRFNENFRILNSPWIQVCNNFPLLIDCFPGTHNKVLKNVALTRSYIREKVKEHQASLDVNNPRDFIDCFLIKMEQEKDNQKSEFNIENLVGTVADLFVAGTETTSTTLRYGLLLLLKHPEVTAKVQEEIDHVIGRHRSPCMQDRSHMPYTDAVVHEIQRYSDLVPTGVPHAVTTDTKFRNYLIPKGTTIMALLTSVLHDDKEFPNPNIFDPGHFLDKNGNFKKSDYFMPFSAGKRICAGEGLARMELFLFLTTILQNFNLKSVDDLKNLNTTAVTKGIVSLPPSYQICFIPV
# CYP2B6 [4] = target: T3, CYP2B6 (Homo sapiens, UniProt P20813); test: in vitro
# T3 sequence (P20813 whole entry): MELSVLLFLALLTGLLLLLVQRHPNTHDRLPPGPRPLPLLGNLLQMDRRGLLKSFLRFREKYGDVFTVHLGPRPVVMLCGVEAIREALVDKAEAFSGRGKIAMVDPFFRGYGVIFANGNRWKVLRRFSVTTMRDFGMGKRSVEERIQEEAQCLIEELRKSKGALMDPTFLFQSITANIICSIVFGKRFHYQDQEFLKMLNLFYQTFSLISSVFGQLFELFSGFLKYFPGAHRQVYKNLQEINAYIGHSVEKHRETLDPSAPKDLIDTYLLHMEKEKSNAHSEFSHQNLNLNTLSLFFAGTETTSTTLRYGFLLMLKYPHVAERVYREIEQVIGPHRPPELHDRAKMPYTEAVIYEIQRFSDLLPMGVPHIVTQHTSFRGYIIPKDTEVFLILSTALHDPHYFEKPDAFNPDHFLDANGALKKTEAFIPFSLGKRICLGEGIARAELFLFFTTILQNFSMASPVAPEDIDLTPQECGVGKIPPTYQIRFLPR
# Liver microsome [5] = settings: human, microsomes, 100 µM
# CYP2C19 = CYP2C19 (Homo sapiens, UniProt P33261); test: in vitro
# Sequence of CYP2C19 (P33261 whole entry): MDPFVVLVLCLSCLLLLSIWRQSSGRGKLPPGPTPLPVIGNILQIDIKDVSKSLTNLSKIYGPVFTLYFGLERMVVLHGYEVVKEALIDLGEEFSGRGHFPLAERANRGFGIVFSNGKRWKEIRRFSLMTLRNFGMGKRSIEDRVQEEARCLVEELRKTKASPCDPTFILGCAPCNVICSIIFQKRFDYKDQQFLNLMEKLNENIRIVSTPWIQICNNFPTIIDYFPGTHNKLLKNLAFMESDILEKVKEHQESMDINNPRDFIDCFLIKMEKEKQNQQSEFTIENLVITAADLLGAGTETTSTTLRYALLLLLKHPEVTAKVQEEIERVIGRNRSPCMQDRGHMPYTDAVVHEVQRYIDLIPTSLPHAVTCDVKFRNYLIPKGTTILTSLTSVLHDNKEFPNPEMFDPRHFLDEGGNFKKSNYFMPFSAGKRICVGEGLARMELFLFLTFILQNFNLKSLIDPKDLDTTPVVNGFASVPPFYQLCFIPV
# [6] = Intrinsic clearance for reactive metabolites formation assessed as summation of [3H]GSH adduct formation rate-based reactive metabolites formation and cytochrome P450 (unknown origin) inactivation rate-based reactive metabolites formation; settings: human
# CYP2C9 [7] = target: T4, CYP2C9 (Homo sapiens, UniProt P11712); test: Time dependent inhibition of CYP2C9 (unknown origin) at 10 uM by LC/MS system; format: ADME
# T4 sequence (P11712 whole entry): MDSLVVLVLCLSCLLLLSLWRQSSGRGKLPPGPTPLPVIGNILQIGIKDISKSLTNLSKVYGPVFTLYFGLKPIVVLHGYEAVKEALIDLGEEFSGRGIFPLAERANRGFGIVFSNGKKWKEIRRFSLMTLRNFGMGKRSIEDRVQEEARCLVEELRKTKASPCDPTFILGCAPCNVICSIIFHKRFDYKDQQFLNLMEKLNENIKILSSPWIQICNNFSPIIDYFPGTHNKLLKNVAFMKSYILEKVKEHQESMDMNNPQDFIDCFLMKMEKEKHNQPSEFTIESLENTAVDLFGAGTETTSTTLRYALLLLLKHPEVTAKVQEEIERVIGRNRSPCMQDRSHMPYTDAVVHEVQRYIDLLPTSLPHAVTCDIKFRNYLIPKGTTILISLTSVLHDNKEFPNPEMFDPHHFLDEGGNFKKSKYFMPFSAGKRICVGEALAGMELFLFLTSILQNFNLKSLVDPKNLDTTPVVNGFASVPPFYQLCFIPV
# In short: (§1)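 Human liver microsomes at 1.0 mg/mL were preincubated 0 or 30 min with compound and NADPH-generating system in 0.1 M sodium phosphate, then diluted ten-fold into incubation containing 200 μM tolbutamide (final) for 10 min to probe CYP2C9. Percent of matched no-inhibitor control was determined at each time. Inactivation = 100 × [1 − ratio of 30-min to 0-min values]; 10% threshold.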
# Liver microsome [8] = test: Metabolic activation in human liver microsomes assessed as [3H]GSH adduct formation rate measured per mg of protein at 100 uM by [3H]GSH trapping assay
# CYP3A4 [9] = target: T5, CYP3A4 (Homo sapiens, UniProt P08684); test: in vitro
# T5 sequence (P08684 whole entry): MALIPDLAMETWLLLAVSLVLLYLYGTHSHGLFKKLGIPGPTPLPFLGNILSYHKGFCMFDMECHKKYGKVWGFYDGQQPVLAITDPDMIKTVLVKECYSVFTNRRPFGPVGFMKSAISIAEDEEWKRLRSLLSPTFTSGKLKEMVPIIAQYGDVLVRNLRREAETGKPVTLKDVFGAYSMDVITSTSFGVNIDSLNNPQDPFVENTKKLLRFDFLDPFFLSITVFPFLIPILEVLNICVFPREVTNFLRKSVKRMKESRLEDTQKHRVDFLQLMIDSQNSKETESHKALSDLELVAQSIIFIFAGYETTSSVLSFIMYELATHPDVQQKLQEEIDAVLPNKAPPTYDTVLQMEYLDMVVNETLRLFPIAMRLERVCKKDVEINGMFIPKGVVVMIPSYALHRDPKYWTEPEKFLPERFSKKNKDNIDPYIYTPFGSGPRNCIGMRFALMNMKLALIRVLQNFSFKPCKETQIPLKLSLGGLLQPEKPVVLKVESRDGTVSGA
# [10] = Intrinsic clearance for reactive metabolites formation per mg of protein based on cytochrome P450 (unknown origin) inactivation rate by TDI assay; settings: human
# CYP1A2 = target: T6, CYP1A2 (Homo sapiens, UniProt P05177); test: in vitro
# T6 sequence (P05177 whole entry): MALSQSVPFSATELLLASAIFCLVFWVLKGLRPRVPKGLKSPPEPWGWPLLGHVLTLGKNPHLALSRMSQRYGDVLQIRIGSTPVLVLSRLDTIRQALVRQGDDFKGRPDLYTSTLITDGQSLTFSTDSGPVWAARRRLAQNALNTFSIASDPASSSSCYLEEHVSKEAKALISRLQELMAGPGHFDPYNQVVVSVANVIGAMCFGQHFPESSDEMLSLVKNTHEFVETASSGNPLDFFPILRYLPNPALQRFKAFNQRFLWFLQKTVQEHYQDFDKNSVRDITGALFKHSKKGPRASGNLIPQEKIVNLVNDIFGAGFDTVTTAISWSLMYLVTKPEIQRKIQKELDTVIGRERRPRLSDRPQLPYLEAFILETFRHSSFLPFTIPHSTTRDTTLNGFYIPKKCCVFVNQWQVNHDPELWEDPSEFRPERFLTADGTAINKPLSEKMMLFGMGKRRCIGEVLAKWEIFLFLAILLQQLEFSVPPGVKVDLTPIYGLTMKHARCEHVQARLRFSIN
# CYP2C9 [11] = target: T4, CYP2C9; test: Time dependent inhibition of CYP2C9 (unknown origin) at 30 uM by LC/MS system; format: ADME
# In short: as §1
# CYP2D6 [12] = target: T1, CYP2D6; test: Time dependent inhibition of CYP2D6 (unknown origin) at 30 uM by LC/MS system; format: ADME
# In short: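 Preincubation with HLMs at 1.0 mg/mL in 0.1 M sodium phosphate plus NADPH-generating system for 0 or 30 min, then tenfold dilution into incubation containing 30 μM dextromethorphan for 10 min; chromatographic read-out. Activity relative to controls without inhibitor; inactivation = 100×[1 − %control(30 min)/%control(0 min)], threshold 10%. Initial 100 μM lowered where reversible inhibition was strong.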
# CYP2B6 [13] = target: T3, CYP2B6; test: Time dependent inhibition of CYP2B6 (unknown origin) at 3 uM by LC/MS system; format: ADME
# CYP3A4 [14] = target: T5, CYP3A4; test: Time dependent inhibition of CYP3A4 (unknown origin) at 10 uM by LC/MS system; format: ADME
# In short: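 CYP3A4: human liver microsomes at 0.5 mg/mL in preincubation, 0.1 M sodium phosphate, NADPH-generating system, 0 or 30 min. Ten-fold dilution into incubation with 2.5 μM midazolam (final), 10 min. Each value is relative to the matched control without inhibitor. % enzyme inactivation = 100 × [1 − %control(30 min)/%control(0 min)]; 10% threshold.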
# CYP2C9 [15] = target: T4, CYP2C9; test: in vitro
# CYP2C8 [16] = target: T2, CYP2C8; test: Time dependent inhibition of CYP2C8 (unknown origin) at 30 uM by LC/MS system; format: ADME
# In short: (§2)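 CYP2C8 in human liver microsomes (1.0 mg/mL in preincubation), 0.1 M sodium phosphate, NADPH-generating system. Preincubation 0 or 30 min, then ten-fold dilution into incubation with 10 μM paclitaxel (final) for 10 min. Activity is taken relative to the matched no-inhibitor control. % inactivation = 100 × [1 − %control(30 min)/%control(0 min)]; threshold 10%.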
# CYP2D6 [17] = target: T1, CYP2D6; test: Time dependent inhibition of CYP2D6 (unknown origin) at 10 uM by LC/MS system; format: ADME
# In short: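 CYP2D6 activity was measured with 30 μM dextromethorphan (final) after 0 or 30 min preincubation of compound with human liver microsomes (1.0 mg/mL) and NADPH-generating system in 0.1 M sodium phosphate. A ten-fold dilution was followed by a 10-min incubation. % inactivation = 100 × [1 − %control(30 min)/%control(0 min)]; threshold 10%.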
# CYP2B6 [18] = target: T3, CYP2B6; test: Time dependent inhibition of CYP2B6 (unknown origin) at 10 uM by LC/MS system; format: ADME
# In short: as §2, with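 “CYP2B6” for “CYP2C8”, “solution containing 50” for “with 10”, “bupropion” for “paclitaxel”, “expressed as percent of” for “taken relative to”, “control(30 min)/control(0” for “%control(30 min)/%control(0”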
# CYP2C8 [19] = target: T2, CYP2C8; test: Time dependent inhibition of CYP2C8 (unknown origin) at 3 uM by LC/MS system; format: ADME
# In short: as §2
# CYP2B6 [20] = target: T3, CYP2B6; test: Time dependent inhibition of CYP2B6 (unknown origin) at 30 uM by LC/MS system; format: ADME
# In short: as §2, with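 “CYP2B6” for “CYP2C8”, “solution containing 50” for “with 10”, “bupropion” for “paclitaxel”, “expressed as percent of” for “taken relative to”, “control(30 min)/control(0” for “%control(30 min)/%control(0”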
# CYP2B6 [21] = target: T3, CYP2B6; test: Time dependent inhibition of CYP2B6 (unknown origin) at 0.3 uM by LC/MS system; format: ADME
# In short: as §2, with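 “CYP2B6” for “CYP2C8”, “solution containing 50” for “with 10”, “bupropion” for “paclitaxel”, “expressed as percent of” for “taken relative to”, “control(30 min)/control(0” for “%control(30 min)/%control(0”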
# CYP2C8 [22] = target: T2, CYP2C8; test: Time dependent inhibition of CYP2C8 (unknown origin) at 10 uM by LC/MS system; format: ADME
# In short: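 CYP2C8 in human liver microsomes (1.0 mg/mL in preincubation), 0.1 M sodium phosphate, NADPH-generating system. Preincubation 0 or 30 min, then ten-fold dilution into incubation with 10 μM paclitaxel (final) for 10 min.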
# CYP2B6 [23] = target: T3, CYP2B6; test: in vitro; remark: listed apart in the source
# T1 sequence (P10635 whole entry): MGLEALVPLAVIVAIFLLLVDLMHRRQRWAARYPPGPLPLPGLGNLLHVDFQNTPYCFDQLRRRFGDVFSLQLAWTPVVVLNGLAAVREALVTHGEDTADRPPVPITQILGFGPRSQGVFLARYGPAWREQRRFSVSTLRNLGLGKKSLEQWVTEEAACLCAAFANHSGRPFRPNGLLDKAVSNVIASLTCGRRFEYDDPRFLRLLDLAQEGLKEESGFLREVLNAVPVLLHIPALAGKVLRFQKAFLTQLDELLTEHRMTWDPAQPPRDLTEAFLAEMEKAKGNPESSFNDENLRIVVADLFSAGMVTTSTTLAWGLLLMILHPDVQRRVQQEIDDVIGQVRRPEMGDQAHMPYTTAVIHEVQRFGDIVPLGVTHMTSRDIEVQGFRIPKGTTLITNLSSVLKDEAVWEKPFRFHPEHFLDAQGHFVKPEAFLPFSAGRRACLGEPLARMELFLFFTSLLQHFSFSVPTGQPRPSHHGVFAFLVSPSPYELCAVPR
SMILES,inhibition at 100 µM (CYP2D6 [1]),PB (Liver microsome [2]),inhibition at 100 µM (CYP2C8 [3]),inhibition at 100 µM (CYP2B6 [4]),CLH (Liver microsome [5]),inhibition at 100 µM (CYP2C19; microsomes),clearance [6],Drug metabolism (Liver microsome [8]),inhibition at 100 µM (CYP3A4 [9]),clearance [10],inhibition at 100 µM (CYP1A2),inhibition at 100 µM (CYP2C19; human liver microsomes),inhibition at 10 µM (CYP3A4 [14]),inhibition at 100 µM (CYP2C9 [15]),further results
O=C(O)COc1ccc(C(=O)c2cccs2)c(Cl)c1Cl,< 10%,436.7 pmol,< 10%,< 10%,0.042 µL/min/mg,35%,0.111 µL/min/mg,4.2 pmol/min,< 10%,0.069 µL/min/mg,< 10%,–,–,–,inhibition at 10 µM (CYP2C9 [7]): 28%
CCOC(=O)C1=C(COCCN)NC(C)=C(C(=O)OC)C1c1ccccc1Cl (stereo not drawn) [AMLODIPINE],< 10%,7.1 pmol,< 10%,–,–,–,–,metabolite_not_detected,42%,–,< 10%,< 10%,< 10%,–,inhibition at 30 µM (CYP2C9 [11]): < 10%; inhibition at 30 µM (CYP2D6 [12]): < 10%; inhibition at 3 µM (CYP2B6 [13]): < 10%
CCN(CC)Cc1cc(Nc2ccnc3cc(Cl)ccc23)ccc1O [AMODIAQUINE],–,208.1 pmol,–,< 10%,0.021 µL/min/mg,< 10%,0.021 µL/min/mg,2.1 pmol/min,< 10%,–,< 10%,–,–,< 10%,inhibition at 30 µM (CYP2C8 [16]): < 10%; inhibition at 10 µM (CYP2D6 [17]): < 10%
CCc1oc2ccccc2c1C(=O)c1cc(Br)c(O)c(Br)c1 [BENZBROMARONE],< 10%,389.9 pmol,–,–,0.03 µL/min/mg,–,0.032 µL/min/mg,3 pmol/min,–,0.002 µL/min/mg,12%,< 10%,< 10%,–,inhibition at 10 µM (CYP2B6 [18]): < 10%; inhibition at 3 µM (CYP2C8 [19]): < 10%
Cc1ccc(-c2cc(C(F)(F)F)nn2-c2ccc(S(N)(=O)=O)cc2)cc1 [CELECOXIB],–,13 pmol,< 10%,–,–,< 10%,–,metabolite_not_detected,–,–,< 10%,–,< 10%,–,inhibition at 30 µM (CYP2C9 [11]): < 10%; inhibition at 30 µM (CYP2B6 [20]): < 10%; inhibition at 30 µM (CYP2D6 [12]): < 10%
COC(=O)[C@H](c1ccccc1Cl)N1CCc2sccc2C1 [CLOPIDOGREL],< 10%,417.4 pmol,< 10%,–,0.236 µL/min/mg,10%,1.08 µL/min/mg,23.6 pmol/min,–,0.848 µL/min/mg,< 10%,–,–,< 10%,inhibition at 0.3 µM (CYP2B6 [21]): 44%
CCc1ccc(CCOc2ccc(CC3SC(=O)NC3=O)cc2)nc1 (stereo not drawn) [PIOGLITAZONE],< 10%,353 pmol,–,38%,–,–,0.036 µL/min/mg,metabolite_not_detected,61%,0.036 µL/min/mg,< 10%,< 10%,–,< 10%,inhibition at 30 µM (CYP2C8 [16]): < 10%
CN(CCOc1ccc(CC2SC(=O)NC2=O)cc1)c1ccccn1 (stereo not drawn) [ROSIGLITAZONE],–,516.1 pmol,–,< 10%,0.022 µL/min/mg,–,0.048 µL/min/mg,2.2 pmol/min,–,0.028 µL/min/mg,< 10%,< 10%,–,< 10%,inhibition at 10 µM (CYP2C8 [22]): < 10%
Clc1ccccc1CN1CCc2sccc2C1 [TICLOPIDINE],–,–,< 10%,–,–,–,–,–,26%,–,36%,–,–,< 10%,inhibition at 0.1 µM (CYP2B6 [23]): 35%; inhibition at 10 µM (CYP2D6 [17]): < 10%
COc1cc(C(=O)NS(=O)(=O)c2ccccc2C)ccc1Cc1cn(C)c2ccc(NC(=O)OC3CCCC3)cc12 [ZAFIRLUKAST],< 10%,36.4 pmol,–,–,–,–,0.207 µL/min/mg,metabolite_not_detected,–,0.207 µL/min/mg,11%,< 10%,43%,–,inhibition at 10 µM (CYP2B6 [18]): < 10%; inhibition at 10 µM (CYP2C9 [7]): < 10%; inhibition at 3 µM (CYP2C8 [19]): < 10%
